Laboratory results published in ChEMBL document CHEMBL4325837, “Discovery of novel NO-releasing celastrol derivatives with Hsp90 inhibition and cytotoxic activities” (Eur J Med Chem, 2018).
Blank lines part the entries; values can stand above or below the molecule they belong to. Active and inactive are the calls of the source. The rule behind the calls is not given here.

Key:
MCF7 = experiment: Antiproliferative activity against human MCF7 cells after 48 hrs by MTT assay; assay type: functional, cell-based; settings: MCF7, 48 h
Procedure, shortened: (§1)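 MTT assay. Cells were seeded at 5.0 × 10⁴ cells/ml in 100 μL per well and grown 24 h. They were then exposed to a range of concentrations for 48 h. MTT (5 mg/ml) was added for 4 h, the supernatant was removed and DMSO was added. OD was read at 570 nm. Assays were run in triplicate and IC50 is reported as mean ± SD, n = 3.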

A549 [1] = experiment: Antiproliferative activity against human A549 cells after 48 hrs by MTT assay; assay type: functional, cell-based; settings: A549, 48 h; procedure, shortened: as §1
HOS = experiment: Antiproliferative activity against human HOS cells after 48 hrs by MTT assay; assay type: functional, cell-based; procedure, shortened: as §1
HepG2 = experiment: Antiproliferative activity against human HepG2 cells after 48 hrs by MTT assay; assay type: functional, cell-based; settings: HepG2, 48 h; procedure, shortened: as §1
[2] = Drug metabolism in human A549 cells assessed as nitric oxide release at 4 uM measured up to 24 hrs; assay type: ADME, cell-based; settings: a549, 24 h
Procedure, shortened: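 A549 cells were seeded at 5.0 × 10⁴ cells/ml in 100 μL wells and grown 24 h at 37 °C. Hybrids were added at 4 μM for varying times, with 24 h used for the full set. NO was measured with a Nitrate/Nitrite assay kit against a standard curve, reading OD at 550 nm. Values are the mean of three independent experiments.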

A549 [3] = experiment: Induction of apoptosis in human A549 cells assessed as nuclear fragmentation at 0.3 to 1.2 uM after 48 hrs by Hoechst 33342 staining based fluorescent microscopic method; assay type: functional, cell-based
Procedure, shortened: (§2)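 A549 cells (4 × 10⁵ per 6 cm dish) were grown 24 h, then treated for 48 h. Cells were washed twice with PBS, stained with Hoechst 33342 (10 µg/ml) for 5 min at room temperature in the dark, and examined by fluorescence microscopy for chromatin condensation and nuclear fragmentation.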

A549 [4] = experiment: Induction of apoptosis in human A549 cells assessed as early apoptotic cells at 1.2 uM after 48 hrs by Annexin V-FITC/propidium iodide staining-based flow cytometric analysis (reference value: 0.5%); assay type: functional
A549 [5] = experiment: Cell cycle arrest in human A549 cells assessed as accumulation at G1 phase at 0.8 uM by after 24 hrs by RNase A/propidium iodide staining-based flow cytometric analysis (reference value: 46.97%); assay type: functional
A549 [6] = experiment: Cell cycle arrest in human A549 cells assessed as accumulation at G2 phase at 0.2 uM by after 24 hrs by RNase A/propidium iodide staining-based flow cytometric analysis (reference value: 24.84%); assay type: functional
A549 [7] = experiment: Induction of apoptosis in human A549 cells assessed as late apoptotic cells at 0.6 uM after 48 hrs by Annexin V-FITC/propidium iodide staining-based flow cytometric analysis (reference value: 0.4%); assay type: functional
Procedure, shortened: (§3)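 A549 cells (4 × 10⁵ per 6 cm dish) were grown 24 h, then treated for 48 h. Cells were harvested, washed twice with cold PBS and resuspended in 250 μL binding buffer with 2.5 μL PI and 2.5 μL Annexin V-FITC. After 15 min at room temperature in the dark, they were analysed by flow cytometry for early and late apoptotic fractions.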

[8] = target: T1, Heat shock protein HSP90 (Homo sapiens) (UniProt P07900+P08238); experiment: Inhibition of HSP90 in human A549 cells at 0.5 to 2.5 uM after 24 hrs by Western blot analysis; assay type: cell-based
Procedure, shortened: (§4)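 A549 cells (5 × 10⁵ per 6 cm dish) were grown 24 h, then treated for 24 h. Cells were lysed and the lysate spun at 10,000 g for 20 min at 4 °C. Protein was adjusted to 3 mg/ml by BCA and run on 10% SDS-PAGE. Blots were probed with monoclonal antibodies for Cdk4, Hsp90, p-Akt and Akt, with β-actin as internal control.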

A549 [9] = experiment: Induction of apoptosis in human A549 cells assessed as necrotic cells at 0.3 uM after 48 hrs by Annexin V-FITC/propidium iodide staining-based flow cytometric analysis (reference value: 0.6%); assay type: functional; procedure, shortened: as §3
A549 [10] = experiment: Induction of apoptosis in human A549 cells assessed as late apoptotic cells at 1.2 uM after 48 hrs by Annexin V-FITC/propidium iodide staining-based flow cytometric analysis (reference value: 0.4%); assay type: functional
A549 [11] = experiment: Cell cycle arrest in human A549 cells assessed as accumulation at G1 phase at 0.4 uM by after 24 hrs by RNase A/propidium iodide staining-based flow cytometric analysis (reference value: 46.97%); assay type: functional
A549 [12] = experiment: Induction of apoptosis in human A549 cells assessed as early apoptotic cells at 0.3 uM after 48 hrs by Annexin V-FITC/propidium iodide staining-based flow cytometric analysis (reference value: 0.5%); assay type: functional; procedure, shortened: as §3
A549 [13] = experiment: Induction of apoptosis in human A549 cells after 48 hrs by Annexin V-FITC/propidium iodide staining-based flow cytometric analysis; assay type: functional, cell-based; procedure, shortened: as §3
A549 [14] = experiment: Cell cycle arrest in human A549 cells assessed as accumulation at G2 phase at 0.4 uM by after 24 hrs by RNase A/propidium iodide staining-based flow cytometric analysis (reference value: 24.84%); assay type: functional
A549 [15] = experiment: Induction of apoptosis in human A549 cells assessed as necrotic cells at 0.6 uM after 48 hrs by Annexin V-FITC/propidium iodide staining-based flow cytometric analysis (reference value: 0.6%); assay type: functional; procedure, shortened: as §3
A549 [16] = experiment: Induction of apoptosis in human A549 cells assessed as necrotic cells at 1.2 uM after 48 hrs by Annexin V-FITC/propidium iodide staining-based flow cytometric analysis (reference value: 0.6%); assay type: functional
A549 [17] = experiment: Induction of apoptosis in human A549 cells assessed as viable cells at 1.2 uM after 48 hrs by Annexin V-FITC/propidium iodide staining-based flow cytometric analysis (reference value: 98.5%); assay type: functional; settings: A549, 48 h, read-out: Activity
[18] = target: T1, Heat shock protein HSP90 (Homo sapiens); experiment: Inhibition of HSP90 in human A549 cells assessed as decrease in CDK4 protein expression at 0.5 to 2.5 uM after 24 hrs by Western blot analysis; assay type: cell-based; procedure, shortened: as §4
A549 [19] = experiment: Induction of apoptosis in human A549 cells assessed as viable cells at 0.6 uM after 48 hrs by Annexin V-FITC/propidium iodide staining-based flow cytometric analysis (reference value: 98.5%); assay type: functional; settings: A549, 48 h, read-out: Activity; procedure, shortened: as §3
A549 [20] = experiment: Cell cycle arrest in human A549 cells assessed as accumulation at G2 phase at 0.8 uM by after 24 hrs by RNase A/propidium iodide staining-based flow cytometric analysis (reference value: 24.84%); assay type: functional
A549 [21] = experiment: Cell cycle arrest in human A549 cells assessed as accumulation at S phase at 0.4 uM by after 24 hrs by RNase A/propidium iodide staining-based flow cytometric analysis (reference value: 28.11%); assay type: functional
A549 [22] = experiment: Induction of apoptosis in human A549 cells assessed as early apoptotic cells at 0.6 uM after 48 hrs by Annexin V-FITC/propidium iodide staining-based flow cytometric analysis (reference value: 0.5%); assay type: functional; procedure, shortened: as §3
A549 [23] = experiment: Induction of apoptosis in human A549 cells assessed as chromatin condensation at 0.3 to 1.2 uM after 48 hrs by Hoechst 33342 staining based fluorescent microscopic method; assay type: functional, cell-based; procedure, shortened: as §2
[24] = target: T1, Heat shock protein HSP90 (Homo sapiens); experiment: Inhibition of HSP90 in human A549 cells assessed as decrease in Akt phosphorylation at 0.5 to 2.5 uM after 24 hrs by Western blot analysis; assay type: cell-based; procedure, shortened: as §4
A549 [25] = experiment: Induction of apoptosis in human A549 cells assessed as late apoptotic cells at 0.3 uM after 48 hrs by Annexin V-FITC/propidium iodide staining-based flow cytometric analysis (reference value: 0.4%); assay type: functional; procedure, shortened: as §3
A549 [26] = experiment: Induction of apoptosis in human A549 cells assessed as viable cells at 0.3 uM after 48 hrs by Annexin V-FITC/propidium iodide staining-based flow cytometric analysis (reference value: 98.5%); assay type: functional; settings: A549, 48 h, read-out: Activity; procedure, shortened: as §3
A549 [27] = experiment: Cell cycle arrest in human A549 cells assessed as accumulation at S phase at 0.2 uM by after 24 hrs by RNase A/propidium iodide staining-based flow cytometric analysis (reference value: 28.11%); assay type: functional
A549 [28] = experiment: Cell cycle arrest in human A549 cells assessed as accumulation at S phase at 0.8 uM by after 24 hrs by RNase A/propidium iodide staining-based flow cytometric analysis (reference value: 28.11%); assay type: functional
A549 [29] = experiment: Cell cycle arrest in human A549 cells assessed as accumulation at G1 phase at 0.2 uM by after 24 hrs by RNase A/propidium iodide staining-based flow cytometric analysis (reference value: 46.97%); assay type: functional

SMILES: CC1=C(O)C(=O)C=C2C1=CC=C1[C@@]2(C)CC[C@@]2(C)[C@@H]3C[C@](C)(C(=O)OCCOc4no[n+]([O-])c4S(=O)(=O)c4ccccc4)CC[C@]3(C)CC[C@]12C
- IC50 (MCF7): 2.76 µM
- IC50 (A549 [1]): 2.28 µM
- IC50 (HOS): 1.69 µM
- IC50 (HepG2): 4.75 µM
- Drug metabolism [2]: Metabolite_Detected

SMILES: CC1=C(O)C(=O)C=C2C1=CC=C1[C@@]2(C)CC[C@@]2(C)[C@@H]3C[C@](C)(C(=O)NCCCOc4no[n+]([O-])c4S(=O)(=O)c4ccccc4)CC[C@]3(C)CC[C@]12C
- Activity (A549 [3]): Active
- Activity (A549 [4]): 12.9%
- Activity (A549 [5]): 61.12%
- Activity (A549 [6]): 21.12%
- Activity (A549 [7]): 20%
- IC50 (MCF7): 0.78 µM
- inhibition [8]: inactive
- Activity (A549 [9]): 1.7%
- IC50 (A549 [1]): 0.43 to 0.48 µM
- Activity (A549 [10]): 31%
- Activity (A549 [11]): 56.36%
- Activity (A549 [12]): 3.1%
- Activity (A549 [13]): Dose-dependent effect
- Activity (A549 [14]): 18.38%
- Activity (A549 [15]): 5.3%
- Activity (A549 [16]): 9.8%
- viability at 1.2 µM (A549 [17]): 46.3%
- inhibition [18]: Active
- viability at 0.6 µM (A549 [19]): 64.8%
- IC50 (HOS): 0.51 µM
- Activity (A549 [20]): 16.59%
- Activity (A549 [21]): 25.12%
- Activity (A549 [22]): 9.9%
- Activity (A549 [23]): Active
- inhibition [24]: Active
- Activity (A549 [25]): 6.4%
- viability at 0.3 µM (A549 [26]): 88.8%
- Activity (A549 [27]): 27.71%
- Activity (A549 [28]): 25.48%
- IC50 (HepG2): 1.41 µM
- Activity (A549 [29]): 52.05%
- Drug metabolism [2]: Metabolite_Detected

SMILES: CC1=C(O)C(=O)C=C2C1=CC=C1[C@@]2(C)CC[C@@]2(C)[C@@H]3C[C@](C)(C(=O)OCC(C)Oc4no[n+]([O-])c4S(=O)(=O)c4ccccc4)CC[C@]3(C)CC[C@]12C (stereo partly specified)
- IC50 (MCF7): 2.02 µM
- IC50 (A549 [1]): 2.07 µM
- IC50 (HOS): 3.03 µM
- IC50 (HepG2): 2.39 µM

SMILES: CC1=C(O)C(=O)C=C2C1=CC=C1[C@@]2(C)CC[C@@]2(C)[C@@H]3C[C@](C)(C(=O)NCCOc4no[n+]([O-])c4S(=O)(=O)c4ccccc4)CC[C@]3(C)CC[C@]12C
- IC50 (MCF7): 1.52 µM
- IC50 (A549 [1]): 1.08 µM
- IC50 (HOS): 1.47 µM
- IC50 (HepG2): 3.82 µM
- Drug metabolism [2]: Metabolite_Detected

Continued by falling IC50 (A549 [1]), values first:

- IC50 (A549 [1]): 25.5 µM
SMILES: NCCCOc1no[n+]([O-])c1S(=O)(=O)c1ccccc1

- IC50 (MCF7): 3.82 µM
- IC50 (A549 [1]): 4.21 µM
- IC50 (HepG2): 6.08 µM
- Drug metabolism [2]: Metabolite_Detected
SMILES: CC1=C(O)C(=O)C=C2C1=CC=C1[C@@]2(C)CC[C@@]2(C)[C@@H]3C[C@](C)(C(=O)OCCCCO[N+](=O)[O-])CC[C@]3(C)CC[C@]12C
- IC50 (HOS): 2.43 µM

- IC50 (MCF7): 3.95 µM
- IC50 (A549 [1]): 2.46 µM
- IC50 (HepG2): 3.53 µM
SMILES: CC1=C(O)C(=O)C=C2C1=CC=C1[C@@]2(C)CC[C@@]2(C)[C@@H]3C[C@](C)(C(=O)OCCCCOc4no[n+]([O-])c4S(=O)(=O)c4ccccc4)CC[C@]3(C)CC[C@]12C
- IC50 (HOS): 2.47 µM
